Rows were chosen to be rich in hits. Some 1.7% of all compounds tested hit in one or more screens of this group.
Vif inh: HIV Vif self-association inhibitors, primary screen, imaging, HEK293T, single point. HEK293T cells, Vif self-association by quenched fluorescence, 24 h. inhibition, % at 7.49 µM. 340,000 compounds, 0.35% hits. AID 602346, 2012; in the data active = inhibition above about 50%, passing the limit was not always enough; inconclusive = no clear call, values can overlap the other calls; inactive = below about 31%
Rce1 inh: yeast Rce1p protease inhibitors, primary screen, biochemical, fluorescence, cell-free homogeneous | CAAX prenyl protease 2 (Saccharomyces cerevisiae (strain ATCC 204508 / S288c)), Q03530 | yeast membranes, quenched prenylated peptide cleavage fluorescence | calls only | 290,000 compounds, 0.27% hits;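 active = fall in fluorescence gain of 50% or more versus controls, with final raw signal at or below 3038400; inconclusive = same 50% fall but final raw signal above 3038400; inactive = fall in fluorescence gain under 50%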;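 also: plate controls were neutral control wells for no effect and wells lacking membranes for full effect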
RanGTP-Imp inh: inhibitors of RanGTP-importin-beta interaction, primary screen, biochemical, FRET, CFP-Ran, YFP-importin-beta, homogeneous. Ran GTPase (GTP-bound) - importin-beta complex. 300,000 compounds, 1.1% hits. AID 2216, 2009. cell-free CFP-Ran/YFP-importin-beta FRET ratio. inhibition, % (concentration not given with the values);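 active = more than half of the replicate wells show a fall in the fluorescence ratio signal beyond about 16%, limit read from the data, passing the limit was not always enough; inconclusive = exactly half of the replicate wells pass the set limit; inactive = fewer than half of replicates pass the limit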;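 also: 0% = DMSO wells and 100% = Ran loaded with GDP instead of GTP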
Runt-SMMHC FRET: inhibitors of RUNX1 Runt–CBFb-SMMHC binding, primary screen, biochemical, FRET, Cerulean-Runt, Venus-CBFb-SMMHC, uHTS. Runt-related transcription factor 1 (Homo sapiens) + Core-binding factor subunit beta …. Cerulean-Runt/Venus-CBFb-SMMHC FRET ratio 530/480, 1 h. inhibition, % at 20 µM. 220,000 compounds, 0.74% hits;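 active = mean inhibition across duplicate retests at 20 µM reaching about 50%, limit read from the data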;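 also: 0% = DMSO wells and 100% = wells with excess untagged CBFb-SMMHC; inhibitors lower the FRET ratio by blocking Runt binding to CBFb-SMMHC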
Target sequence (Q01196 whole entry, looked up): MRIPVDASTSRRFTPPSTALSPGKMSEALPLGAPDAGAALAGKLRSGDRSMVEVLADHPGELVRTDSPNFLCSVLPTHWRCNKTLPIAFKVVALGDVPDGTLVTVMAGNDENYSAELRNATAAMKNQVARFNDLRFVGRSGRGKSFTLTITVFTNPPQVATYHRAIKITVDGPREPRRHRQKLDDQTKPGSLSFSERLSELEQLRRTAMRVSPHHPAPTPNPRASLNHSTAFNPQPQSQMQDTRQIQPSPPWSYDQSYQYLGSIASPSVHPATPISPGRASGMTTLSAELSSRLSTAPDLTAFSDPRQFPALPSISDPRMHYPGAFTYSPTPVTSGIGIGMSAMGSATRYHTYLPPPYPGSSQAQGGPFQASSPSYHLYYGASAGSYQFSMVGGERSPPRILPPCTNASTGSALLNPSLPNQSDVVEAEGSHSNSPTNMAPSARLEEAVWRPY
Target sequence (Q13951 whole entry, looked up): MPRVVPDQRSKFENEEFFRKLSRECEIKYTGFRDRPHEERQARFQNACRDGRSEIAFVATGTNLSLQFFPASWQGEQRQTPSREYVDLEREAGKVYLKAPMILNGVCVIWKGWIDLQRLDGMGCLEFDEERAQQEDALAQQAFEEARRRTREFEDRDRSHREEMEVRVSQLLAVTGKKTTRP
Runt-CBFb FRET: inhibitors of RUNX1 Runt–CBFb binding, primary screen, biochemical, FRET, Cerulean-Runt, Venus-CBFb, uHTS; Runt-related transcription factor 1 (Homo sapiens) + Core-binding factor subunit beta …; inhibition, % at 20 µM; Cerulean-Runt/Venus-CBFb FRET ratio 530/480, 1 h; 220,000 compounds, 0.46% hits;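 active = inhibition over about 50% at 20 µM in the single-dose screen, limit read from the data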;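 also: 0% = DMSO wells and 100% = excess unlabeled CBFb competitor control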
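Buffer or medium: Tris pH 7.5 buffer with BSA. Assay system: Cerulean-labeled Runt domain protein. Amount: each fluorescent fusion protein 100 nM. Read-out basis: loss of energy transfer signal. Incubation: 1 h compound exposure, room temperature. Probe or stimulus: Venus-CBFb binding partner, 100 nM. Detection: FRET, excitation 422 nm, emission at 530 and 480 nm.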
The depositor's hits bear a star; i = inactive; u = inconclusive; x = no result shown; + = active, no number.

SMILES	Vif inh	Rce1 inh	RanGTP-Imp inh	Runt-SMMHC FRET	Runt-CBFb FRET
CC1(C)O[C@@H]2[C@H](O1)[C@@H](COS(=O)(=O)O)O[C@H]2n1c(=S)[nH]c2c(=O)[nH]c(N)nc21	-2	x	x	x	x
Nc1ccc2c(c1)N=[N+]([O-])c1cc(N)ccc1C2	2	i	32*	-3	1
CC1(C)Cc2c(sc(NC(=O)/C=C/C(=O)O)c2C#N)CO1	-5	i	3	-10	2
NC(=O)c1cc2ccc(O)cc2oc1=NCc1ccccc1	27	i	181*	83*	5
COc1ccc(NC(=O)CSc2nnc3n2CCCCC3)cc1OC	5	x	x	x	x
CCCC(C)(C)C(=O)N1CCC1(C)C(=O)NS(=O)(=O)c1ccc(Cl)cc1 (stereo unspecified)	1	x	x	x	x
CCOC(=O)c1c(C)[nH]c(C)c1C(=O)COC(=O)C1CC(=O)N(CCc2ccccc2)C1 (stereo unspecified)	51*	x	x	x	x
COC1CCCN(Cc2c(C(=O)N3CCN(C4CCCCC4)CC3)nc3ccccn23)C1 (stereo unspecified)	-3	i	104*	x	x
N=c1c(C(=O)NC2CCCC2)cc2c(=O)n3ccccc3nc2n1C1CCCC1	-1	i	182*	-21	11
O=C(COC(=O)c1c(F)cccc1F)Nc1ccccc1OC(F)F	51*	i	1	x	x
Nc1ccc(S(=O)(=O)c2ccc(N)nc2)cc1	57*	x	x	x	x
CC(=O)Nc1ccc(NC(=O)CSc2nnnn2-c2ccc(F)cc2)cc1	-9	i	2	x	x
Cc1ccc2oc(=O)c(/C=C(\O)c3cccs3)nc2c1	89*	i	-3	-18	8
Nc1ccc(O)c(-c2nc3ccccc3s2)c1	6	i	25*	28	8
Cc1cc(NC(=O)CSc2nnc3ccc(-c4ccc(F)cc4)nn23)no1	10	i	1	x	x
O=C(O)c1ccc(S(=O)(=O)c2ccc3c(c2)C(=O)N(c2ccc(Br)cc2)C3=O)cc1	66*	i	0	x	x
CN=Cc1nc(-c2ccccc2)oc1O	15	i	0	3	2
O=c1c2ccccc2nc(-c2ccccc2)n1Cc1ccco1	-8	x	-2	7	4
O=C(Nc1cccc(S(=O)(=O)N2CCCCC2)c1)C1COc2ccccc2O1 (stereo unspecified)	-1	x	x	x	x
COC(=O)CCC(=O)NC(=S)Nc1sc(C)c(C)c1C(N)=O	24	i	5	-2	26
O=C(O)CCC(=O)N1CCN(c2nc(-c3ccccc3)c3cc(Br)ccc3n2)CC1	-4	i	28*	x	x
Cc1cccn2c(=O)c3cc(C(=O)NCCc4ccccc4)c(=N)n(Cc4ccco4)c3nc12	-4	x	74*	x	x
COc1ccc(Cn2c(N)c(C#N)c3nc4ccccc4nc32)cc1OC	-4	x	11	4	12
Cc1ccc(/C=N/NC(=O)Cn2nnc(N)n2)cc1	24	i	8	1	0
COc1cc([N+](=O)[O-])ccc1NC(=O)C[n+]1cccc(C)c1	x	i	-2	5	2
SMILES	Vif inh	Rce1 inh	RanGTP-Imp inh	Runt-SMMHC FRET	Runt-CBFb FRET
O=C(O)CCc1ccc(-c2cccs2)n1CC1CCCO1 (stereo unspecified)	33	i	18*	86*	32
CCOC(=O)C1=C(C)N(CCCC(=O)O)C(=O)NC1c1ccccc1 (stereo unspecified)	-4	i	1	x	x
Cc1[nH]c2ccccc2c1C1(O)C(=O)N(C(C)C)c2ccccc21 (stereo unspecified)	57*	i	u	-17	3
CC(CCC(=O)O)C1CCC2C3CCC4C[C@H](O)CCC4(C)C3CC(=O)C12C (stereo partly specified)	53*	i	-1	x	x
S=C(NCc1ccccn1)NN=Cc1ccccn1	7	x	x	x	x
COc1cccc(OCc2cc(C(=O)N3CCN(c4ccccc4OC)CC3)no2)c1	-6	i	2	x	x
Cc1cc(NC(=O)CCN2CCC(C(N)=O)CC2)ccc1Br	x	i	59*	2	2
COC(=O)C1=CN(Cc2ccc(OC)cc2)C=C(C(=O)OC)C1c1cccs1	-4	i	-2	39	16
O=C(O)/C=C/c1coc2ccccc2c1=O	25	i	35*	3	2
Cc1cc(C)cc(NC(=O)CN2CCC(NC(=O)c3ccccc3F)CC2)c1	0	x	-2	x	x
CCCCCn1c(=N)c(S(=O)(=O)c2ccc(Br)cc2)cc2c(=O)n3cccc(C)c3nc21	1	i	u	x	x
Cc1cc(C)n(-c2nc3ccccc3c(=O)n2OCC(=O)N(C)C)n1	-3	+	9	7	0
CC(C)Nc1c(N)c(=O)oc2ccccc12	59*	i	u	0	1
Cc1cc(C)nc(NS(=O)(=O)c2ccc(N)cc2)n1	2	i	-1	0	-1
CCOc1ccc(NC(=O)/C(C#N)=C\c2ccc(N3CCCC3)c(C)c2)cc1	54*	x	x	x	x
O=C(/C=C/c1ccccc1)Nc1ncn[nH]1	59*	i	0	0	-3
Cc1nc2cc(NC(=O)c3ccc(N4C(=O)CCC4=O)cc3)ccc2s1	-1	x	1	2	0
COc1cc(/C=C(\C#N)C(=O)Nc2cccc(C(=O)O)c2)ccc1OCc1ccc(F)cc1	-7	i	4	x	x
CCC(C)NC(=O)c1cn(CC)c2cc(N3CCN(C)CC3)c(F)cc2c1=O (stereo unspecified)	-7	i	5	-3	-1
Cc1cc(/C=C2\SC(=S)NC2=O)c(C)n1-c1ccc(O)cc1	18	i	23*	-38	-10
C/C(=N/NC(=O)CNC(=O)/C=C/c1ccco1)c1ccc(Cl)cc1	-3	i	6	-1	4
Cc1ccc(C)n1-c1cc(S(=O)(=O)N2CCOCC2)ccc1N1CCCC1	1	i	33*	-2	-2
COc1cc(N=Nc2cccc(S(N)(=O)=O)c2)c2ccccc2c1N	53*	i	0	-5	4

Bioassay records: PubChem, several laboratories
